From PubChem
The list is not random: actives were taken first. Their share in the collection is about 0.72%.
ABCG2 inh: ABCG2 efflux pump inhibitors, primary screen, multiplex with ABCB1, IgMXP3 cells, flow cytometry | Broad substrate specificity ATP-binding cassette transporter ABCG2 (Homo sapiens), Q9UNQ0 | JC-1 efflux | inhibition, % at 6.6 µM | 190,000 tested, 0.1% active | AID 1325, 2008;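 active = inhibition above 80%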
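Read-out basis: Efflux inhibition in percent versus controls | Test system: ABCG2 IgMXP3 and barcoded ABCB1 CCRF-Adr cell mix | Quantity: 3 million cells/mL in well | Schedule: 10 min at 25 °C | Control set: Nicardipine as high control, DMSO as low control | Reagent: JC-1 as fluorescent efflux pump substrate | Signal: Flow cytometry of retained JC-1 fluorescence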
ABCB1 block: ABCB1 efflux pump inhibitors, primary screen, cell-based, multiplex, flow cytometry, ABCG2 counter-screen; ATP-dependent translocase ABCB1 (Homo sapiens), P08183; CCRF-Adr cells, JC-1 efflux; inhibition, % at 6.6 µM; 190,000 tested, 0.067% active; AID 1326, 2008; in the data active = inhibition above about 40%;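 note: higher value means more JC-1 retained so stronger ABCB1 efflux block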
GSH bead fluor: compound fluorescence on glutathione beads, profiling panel, artefact control, biophysical, 488/530 nm, flow cytometry; 190,000 tested, 0.25% active; GSH beads flow cytometry, compound fluorescence 488/530 nm; active compounds read high; AID 1776, 2009; fluorescence (KMESF) at 10 µM; in the data active = fluorescence above about 89;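 note: glutathione beads carrying GST-tagged Bcl family fusion proteins plus one bare bead set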
DTT redox prof: compounds producing H2O2 with reducing agent – biochemical, NIH compound library profiling, artefact control for MLSCN library redox annotation, primary screen; 200,000 tested, 0.03% active; activation, % at 10 µM; DTT-dependent redox cycling H2O2, phenol red/HRP absorbance; 100% = 100 µM peroxide control, 0% = buffer; AID 878, 2007;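 active = activation of at least 50% relative to the plate's high and low controls in the primary single-dose screen; inactive = activation below 50%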;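 note: compound incubated with DTT at 0.8 mM final as the reducing agent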
Avidin fluor: green autofluorescence of compounds with avidin beads – biophysical, 488/530 nm, flow cytometry, artefact control, profiling panel; AID 1775, 2009; fluorescence (KMESF) at 10 µM; compound fluorescence 488/530 nm; active compounds read high; 220,000 tested, 0.38% active; in the data active = fluorescence above about 47
ABCB1 single pt: ABCB1 efflux pump inhibitors, confirmation, cell-based, single point, ABCG2 counter-screen. shares compounds with ABCG2 inh. CCRF-Adr cells, JC-1 efflux, flow cytometry. inhibition, % at 6.6 µM. 270 tested, 7% active. AID 1451, 2008;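 active = inhibition of pump activity above 50%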
ABCG2 single pt: ABCG2 efflux pump inhibitors, confirmation, single point, IgMXP3 cells, ABCB1 counter-screen paired. shares compounds with ABCG2 inh. JC-1 efflux, flow cytometry. inhibition, % at 6.6 µM. 270 tested, 6% active. AID 1453, 2008;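 active = inhibition above 50%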
IgMXP3 fluor: compound autofluorescence in ABCG2-expressing IgMXP3 cells, confirmation, artefact control for ABC transporter inhibitor project, cell-based, 488/530 nm, flow cytometry; fluorescence at 6.6 µM; compound autofluorescence 488/530 nm; active compounds read high; shares compounds with ABCG2 inh; 270 tested, 30% active; AID 1480, 2009;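 active = fluorescence in ABCG2-expressing cells above the plate's control-well mean plus 3 SD, cut at about 15 in these data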
CCRF-Adr fluor: compound autofluorescence in ABCB1-expressing CCRF-Adr cells, confirmation, artefact control for ABC transporter inhibitor project, cell-based, 488/530 nm, flow cytometry. shares compounds with ABCG2 inh. compound autofluorescence 488/530 nm; active compounds read high. fluorescence at 6.6 µM. 270 tested, 30% active;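 active = fluorescence beyond the plate control mean plus 3 SD, with a fluorescence-to-maximum score over 2, cut at about 25 in these data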
Hits are given with their value; - = inactive; . = not tested or not shown; + = active, no number.

SMILES	ABCG2 inh	ABCB1 block	GSH bead fluor	DTT redox prof	Avidin fluor	ABCB1 single pt	ABCG2 single pt	IgMXP3 fluor	CCRF-Adr fluor
COc1ccc(N2CCN(C(=O)c3ccc(NS(=O)(=O)c4ccccc4)cc3)CC2)cc1	83	-	-	-	-	-	-	63	-
N#CC(C#N)=C1C=C2C=C(N3CCCCCC3)CCC2CC1 (stereo not given)	-	116	-	-	-	138	-	46	131
CCCN1C(=O)/C(=C/C=C2\N(CC)c3ccccc3C2(C)C)SC1=S	-	69.7	-	-	-	-	-	96.1	193
C=C(C(=O)c1ccccc1)C(CC(=O)c1ccccc1)c1ccccc1 (stereo not given)	-	-	-	-	-	.	.	.	.
COc1ccc(CCNC(=O)COC(=O)/C=C/c2cc(OC)c(OC)c(OC)c2)cc1OC	-	-	-	-	-	.	.	.	.
COc1ccc(C(=O)Cn2nnc(-c3ccccc3F)n2)cc1	-	-	-	-	-	.	.	.	.
CC(=O)c1sc(Nc2nc3cc4c(cc3s2)OCO4)nc1C	-	-	-	-	-	.	.	.	.
Cc1sc2ncnc(NCC3COc4ccccc4O3)c2c1C (stereo not given)	82	-	-	-	-	-	-	-	-
COC(=O)c1ccc(C(C(=O)NC2CCCCC2)N(Cc2ccccc2)C(=O)Cc2cccs2)cc1 (stereo not given)	-	48	-	-	-	-	-	-	-
CC(=O)Nc1ccc(Nc2ccc(S(=O)(=O)C(F)(F)F)cc2[N+](=O)[O-])cc1	91.9	-	-	-	-	-	54.9	-	-
OC1(c2cccc(C(F)(F)F)c2)CCN(c2ccc(-c3ccccc3)nn2)CC1	93	-	-	-	-	-	-	-	51
O=C(Nc1ccc(C(=O)O)cc1)Nc1ccc(F)cc1F	190	51	-	-	-	-	-	-	-
COc1ccccc1NC(=O)/C(=C/c1cccc([N+](=O)[O-])c1)c1ccccc1	-	-	-	-	-	-	-	-	-
CCN1C(=O)/C(=C/C=C2/Sc3ccccc3N2CCO)SC1=S	-	-	-	-	-	.	.	.	.
CN(C)c1nc(OCCOC(=O)COc2ccc(Cl)cc2Cl)nc(N(C)C)n1	-	-	-	-	-	.	.	.	.
CN(CCCOc1ccccc1Br)Cc1ccccc1	-	56	-	-	-	-	-	112	26
CCCCn1c(O)c(N=Nc2ccccn2)c2ccccc21	-	-	-	-	-	-	51	-	-
O=c1[nH]c2cc(Cl)ccc2n1-c1ccccc1	-	-	-	-	-	.	.	.	.
CCOc1ccc(NC(=O)c2cccc3c2C(=O)N(CCOC)C3)cc1	82	-	-	-	-	-	52	-	-
CN(C)c1nc(OCCNC(=O)COc2ccc(Cl)cc2Cl)nc(N(C)C)n1	-	61.1	-	-	-	-	-	-	-
CCCNC(=O)C(NS(=O)(=O)c1cccc2nsnc12)c1ccccc1 (stereo not given)	-	-	-	-	-	.	.	.	.
Nc1c(-c2ccccc2)c(CSc2nc3ccccc3[nH]2)nn1-c1ccc(Cl)cc1	-	43	-	-	-	-	-	-	-
COc1ccccc1CNC(=O)c1cc2sccc2n1C	96	-	-	-	-	-	-	-	-
CC(C)(C)c1ccc(NC(=O)c2c(F)cccc2Cl)cc1	.	.	.	.	-	.	.	.	.
COc1ccc(OC)c(C(=O)COC(=O)c2cc(C)oc2C)c1	-	-	-	-	-	-	-	-	-
SMILES	ABCG2 inh	ABCB1 block	GSH bead fluor	DTT redox prof	Avidin fluor	ABCB1 single pt	ABCG2 single pt	IgMXP3 fluor	CCRF-Adr fluor
O=c1/c(=C/c2ccc(O)c([N+](=O)[O-])c2)sc2nc3ccccc3n12	-	-	-	-	-	.	.	.	.
Cc1ccc(CNC(=O)C(=O)NCC(c2ccco2)N2CCOCC2)cc1 (stereo not given)	-	-	-	-	-	.	.	.	.
Cn1c(=O)c2c(nc(N3CCOCC3)n2C/C=C/c2ccccc2)n(C)c1=O	.	.	.	.	-	.	.	.	.
CCc1cc(=O)oc2cc3occ(-c4ccc(OC)c(F)c4)c3cc12	-	-	-	-	-	.	.	.	.
CCN(CC)S(=O)(=O)c1ccc(C(=O)N(c2ccc(C)cc2)C2C=CS(=O)(=O)C2)cc1 (stereo not given)	-	-	-	-	-	-	-	-	-
Cc1c(Cl)c([N+](=O)[O-])nn1CCCC(=O)Nc1cc(Oc2ccccc2)cc([N+](=O)[O-])c1	84.9	-	-	-	-	-	-	-	-
O=[N+]([O-])c1ccccc1-c1nc(-c2ccc(Br)o2)no1	90	-	-	-	-	-	-	-	-
CCC(=O)NCc1cc(-c2nn(C)c(=O)c3ccccc23)ccc1C	-	-	-	-	-	.	.	.	.
N#Cc1ccc(COC(=O)c2ccc(N3CCCC3)c([N+](=O)[O-])c2)cc1	90	-	-	-	-	-	-	-	-
CCCCN1C(=O)/C(=C/C=C2\Oc3ccccc3N2CC)SC1=S	89.2	-	-	-	-	-	-	162	423
CN1CCN(C2=CC3=CC(=C(C#N)C#N)CCC3CC2)CC1 (stereo not given)	85	+	-	-	-	68	53	29	47
COc1ccc(/C=N/NC(=O)c2ccncc2)cc1CSc1nc2ccccc2s1	-	-	-	-	-	.	.	.	.
CCN(C(=O)CN1CCN(S(=O)(=O)c2ccccc2C(F)(F)F)CC1)c1c(N)n(Cc2ccccc2)c(=O)[nH]c1=O	-	-	-	-	-	.	.	.	.
COc1ccccc1Nc1nc2nonc2nc1N1CCCCC1C (stereo not given)	87	-	-	-	-	-	-	30	-
CSc1nnc(-c2ccccc2Cl)n1N	-	-	-	-	-	.	.	.	.
CCN1CCN(C2=CC3=CC(=C(C#N)C#N)CCC3CC2)CC1 (stereo not given)	-	70	-	-	-	-	-	35	93
